Experimental data from ChEMBL document CHEMBL3779767, “Identification of potent and selective MTH1 inhibitors” (Bioorg Med Chem Lett, 2016).
The source made the active and inactive calls. The rule behind the calls is not given here.

Legend:
[1] = biological target: Serine/threonine-protein kinase 32C (Homo sapiens) (UniProt Q86UX6); experiment: Inhibition of partial length human YANK3 expressed in bacterial system at 1 uM
In short: (§1)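 Single-concentration screen across a panel of 97 kinases, with the test compound at 1 uM.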

[2] = biological target: SRSF protein kinase 3 (Homo sapiens) (UniProt Q9UPE1); experiment: Inhibition of partial length human SRPK3 expressed in bacterial system at 1 uM; in short: as §1
[3] = Cytotoxicity against human WI38 cells assessed as change in phenotypic response up to 50 uM; type: cell-based; details: wi-38
[4] = biological target: Mitogen-activated protein kinase 9 (Homo sapiens) (UniProt P45984); experiment: Inhibition of partial length human JNK2 expressed in mammalian system at 1 uM
In short: (§2)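 Single-point screen within a 97-kinase profiling panel, with the test compound at 1 µM.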

[5] = tested on: Mast/stem cell growth factor receptor Kit (Homo sapiens), P10721 [V559D,T670I]; experiment: Inhibition of partial length human KIT V559D/T670I double mutant expressed in bacterial system at 1 uM
In short: (§3)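 Single-concentration screen at 1 µM test concentration, run as part of a commercial binding/activity profiling panel covering 97 kinases.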

[6] = biological target: Tyrosine-protein kinase BTK (Homo sapiens) (UniProt Q06187); experiment: Inhibition of partial length human BTK expressed in mammalian system at 1 uM; in short: as §2
NCI-H358 = experiment: Antiproliferative activity against human NCI-H358 cells assessed as change in phenotypic response measured after prolonged treatment; type: functional, cell-based
[7] = biological target: Epidermal growth factor receptor (Homo sapiens) (UniProt P00533); experiment: Inhibition of partial length human EGFR expressed in bacterial system at 1 uM; in short: as §2
BJ = experiment: Cytotoxicity against human BJ cells assessed as change in phenotypic response measured after prolonged treatment; type: cell-based
Homo sapiens = species: Homo sapiens; experiment: Inhibition of partial length human CDK11 expressed in bacterial system at 1 uM
In short: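 Single-concentration screen within a 97-kinase profiling panel (KinomeEdge), with the compound tested at one fixed concentration across all panel kinases.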

HMEC = experiment: Cytotoxicity against human HMEC cells assessed as change in phenotypic response measured after prolonged treatment; type: cell-based
Liver microsome = experiment: Intrinsic clearance in human liver microsomes; type: ADME
[8] = Cytotoxicity against human WI38 cells assessed as change in phenotypic response measured after prolonged treatment; type: cell-based; details: wi-38
[9] = biological target: Insulin-like growth factor 1 receptor (Homo sapiens) (UniProt P08069); experiment: Inhibition of partial length human IGF1R expressed in bacterial system at 1 uM; in short: as §2
[10] = biological target: Protein kinase C epsilon type (Homo sapiens) (UniProt Q02156); experiment: Inhibition of partial length human PRKCE expressed in mammalian system at 1 uM; in short: as §1
[11] = biological target: Mitogen-activated protein kinase kinase kinase 4 (Homo sapiens) (UniProt Q9Y6R4); experiment: Inhibition of partial length human MAP3K4 expressed in bacterial system at 1 uM; in short: as §2
[12] = biological target: Dual specificity tyrosine-phosphorylation-regulated kinase 1B (Homo sapiens) (UniProt Q9Y463); experiment: Inhibition of partial length human DYRK1B expressed in bacterial system at 1 uM; in short: as §2
[13] = Efflux ratio of permeability in MDCK cells; type: ADME, cell-based, Canis lupus familiaris; details: dog
In short: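 Permeability measured across a confluent MDCK cell monolayer, with the efflux ratio reported alongside the permeability value.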

[14] = biological target: Ephrin type-A receptor 2 (Homo sapiens) (UniProt P29317); experiment: Inhibition of partial length human EPHA2 expressed in bacterial system at 1 uM; in short: as §2
[15] = biological target: Atypical kinase COQ8A, mitochondrial (Homo sapiens) (UniProt Q8NI60); experiment: Inhibition of partial length human ADCK3 expressed in bacterial system at 1 uM; in short: as §2
[16] = biological target: 3-phosphoinositide-dependent protein kinase 1 (Homo sapiens) (UniProt O15530); experiment: Inhibition of partial length human PDPK1 expressed in bacterial system at 1 uM; in short: as §1
[17] = tested on: Epidermal growth factor receptor (Homo sapiens), P04626+P00533+Q15303+P21860 [L858R]; experiment: Inhibition of partial length human EGFR L858R mutant expressed in bacterial system at 1 uM; in short: as §3
[18] = biological target: Serine/threonine-protein kinase STK11 (Homo sapiens) (UniProt Q15831); experiment: Inhibition of partial length human LKB1 expressed in bacterial system at 1 uM; in short: as §2
[19] = biological target: Mitogen-activated protein kinase 11 (Homo sapiens) (UniProt Q15759); experiment: Inhibition of partial length human p38beta expressed in bacterial system at 1 uM; in short: as §1
[20] = biological target: Platelet-derived growth factor receptor alpha (Homo sapiens) (UniProt P16234); experiment: Inhibition of partial length human PDGFRalpha expressed in mammalian system at 1 uM; in short: as §1
[21] = Intrinsic clearance in mouse liver microsomes; type: ADME
[22] = Plasma protein binding in human; type: ADME, cell-free; details: read-out: PPB (converted)
[23] = biological target: Tyrosine-protein kinase receptor UFO (Homo sapiens) (UniProt P30530); experiment: Inhibition of partial length human AXL expressed in bacterial system at 1 uM; in short: as §2
[24] = biological target: Receptor tyrosine-protein kinase erbB-4 (Homo sapiens) (UniProt Q15303); experiment: Inhibition of partial length human ERBB4 expressed in bacterial system at 1 uM; in short: as §2
SAOS-2 = experiment: Antiproliferative activity against human Saos2 cells assessed as change in phenotypic response up to 50 uM; type: functional, cell-based
[25] = Cytotoxicity against human 293T cells assessed as change in phenotypic response measured after prolonged treatment; type: cell-based; details: hek-293t
[26] = biological target: Testis-specific serine/threonine-protein kinase 1 (Homo sapiens) (UniProt Q9BXA7); experiment: Inhibition of partial length human TSSK1B expressed in bacterial system at 1 uM; in short: as §1
NCI-H460 = experiment: Antiproliferative activity against human NCI-H460 cells assessed as change in phenotypic response up to 50 uM; type: functional, cell-based
[27] = biological target: Serine/threonine-protein kinase PAK 1 (Homo sapiens) (UniProt Q13153); experiment: Inhibition of partial length human PAK1 expressed in bacterial system at 1 uM; in short: as §1
[28] = biological target: Non-receptor tyrosine-protein kinase TYK2 (Homo sapiens) (UniProt P29597); experiment: Inhibition of partial length human TYK2 JH1catalytic domain expressed in mammalian system at 1 uM; in short: as §1
[29] = biological target: Platelet-derived growth factor receptor beta (Homo sapiens) (UniProt P09619); experiment: Inhibition of partial length human PDGFRbeta expressed in bacterial system at 1 uM; in short: as §1
[30] = biological target: Serine/threonine-protein kinase PLK4 (Homo sapiens) (UniProt O00444); experiment: Inhibition of partial length human PLK4 expressed in mammalian system at 1 uM; in short: as §1
[31] = biological target: Tyrosine-protein kinase ZAP-70 (Homo sapiens) (UniProt P43403); experiment: Inhibition of partial length human ZAP70 expressed in mammalian system at 1 uM; in short: as §1
[32] = biological target: MAP kinase-activated protein kinase 2 (Homo sapiens) (UniProt P49137); experiment: Inhibition of partial length human MAPKAPK2 expressed in bacterial system at 1 uM; in short: as §2
[33] = biological target: Cyclin-dependent kinase 9 (Homo sapiens) (UniProt P50750); experiment: Inhibition of partial length human CDK9 expressed in bacterial system at 1 uM; in short: as §2
[34] = biological target: Serine/threonine-protein kinase pim-3 (Homo sapiens) (UniProt Q86V86); experiment: Inhibition of partial length human PIM3 expressed in bacterial system at 1 uM; in short: as §1

Sequence of Serine/threonine-protein kinase PLK4 (Homo sapiens) (O00444 whole entry): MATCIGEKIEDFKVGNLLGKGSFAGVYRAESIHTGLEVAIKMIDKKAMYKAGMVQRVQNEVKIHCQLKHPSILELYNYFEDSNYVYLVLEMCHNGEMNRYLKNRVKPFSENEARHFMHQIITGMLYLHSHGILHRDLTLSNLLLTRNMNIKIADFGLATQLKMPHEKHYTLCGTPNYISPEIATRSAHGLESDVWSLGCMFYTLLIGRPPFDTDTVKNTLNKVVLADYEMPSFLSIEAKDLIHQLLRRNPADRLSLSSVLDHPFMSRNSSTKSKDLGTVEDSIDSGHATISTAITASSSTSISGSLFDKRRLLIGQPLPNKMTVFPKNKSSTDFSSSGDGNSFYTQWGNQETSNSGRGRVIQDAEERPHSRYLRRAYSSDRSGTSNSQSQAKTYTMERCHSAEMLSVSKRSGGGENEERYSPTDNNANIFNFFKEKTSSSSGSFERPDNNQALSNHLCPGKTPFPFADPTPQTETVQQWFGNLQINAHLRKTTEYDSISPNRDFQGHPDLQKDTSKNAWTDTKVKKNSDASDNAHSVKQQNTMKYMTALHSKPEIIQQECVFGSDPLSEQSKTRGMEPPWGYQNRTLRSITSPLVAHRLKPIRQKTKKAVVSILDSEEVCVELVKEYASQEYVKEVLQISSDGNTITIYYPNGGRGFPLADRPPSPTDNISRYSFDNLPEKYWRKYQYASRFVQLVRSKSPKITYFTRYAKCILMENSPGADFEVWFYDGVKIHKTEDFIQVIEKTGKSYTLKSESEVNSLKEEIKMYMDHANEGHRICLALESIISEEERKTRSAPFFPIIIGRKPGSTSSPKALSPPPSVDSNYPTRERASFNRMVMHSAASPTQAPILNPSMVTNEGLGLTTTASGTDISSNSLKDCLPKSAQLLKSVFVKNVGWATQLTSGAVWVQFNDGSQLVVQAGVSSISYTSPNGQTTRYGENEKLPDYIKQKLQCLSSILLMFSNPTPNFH
Sequence of 3-phosphoinositide-dependent protein kinase 1 (Homo sapiens) (O15530 whole entry): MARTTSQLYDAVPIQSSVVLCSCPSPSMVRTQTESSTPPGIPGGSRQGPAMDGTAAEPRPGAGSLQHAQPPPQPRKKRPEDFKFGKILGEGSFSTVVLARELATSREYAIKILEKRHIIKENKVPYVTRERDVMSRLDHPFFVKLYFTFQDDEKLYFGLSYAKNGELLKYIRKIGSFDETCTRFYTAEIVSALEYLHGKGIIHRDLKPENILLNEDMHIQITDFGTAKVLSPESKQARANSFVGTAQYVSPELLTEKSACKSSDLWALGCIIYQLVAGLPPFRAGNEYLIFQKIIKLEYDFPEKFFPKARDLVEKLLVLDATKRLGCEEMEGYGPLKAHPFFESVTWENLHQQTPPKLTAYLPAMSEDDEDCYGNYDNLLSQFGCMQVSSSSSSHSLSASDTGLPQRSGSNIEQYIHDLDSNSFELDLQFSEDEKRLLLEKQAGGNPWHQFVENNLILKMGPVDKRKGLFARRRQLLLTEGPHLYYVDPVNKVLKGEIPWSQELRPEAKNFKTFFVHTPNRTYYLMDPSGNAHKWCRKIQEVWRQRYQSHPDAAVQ
Sequence of Insulin-like growth factor 1 receptor (Homo sapiens) (P08069 31-736 limits assumed): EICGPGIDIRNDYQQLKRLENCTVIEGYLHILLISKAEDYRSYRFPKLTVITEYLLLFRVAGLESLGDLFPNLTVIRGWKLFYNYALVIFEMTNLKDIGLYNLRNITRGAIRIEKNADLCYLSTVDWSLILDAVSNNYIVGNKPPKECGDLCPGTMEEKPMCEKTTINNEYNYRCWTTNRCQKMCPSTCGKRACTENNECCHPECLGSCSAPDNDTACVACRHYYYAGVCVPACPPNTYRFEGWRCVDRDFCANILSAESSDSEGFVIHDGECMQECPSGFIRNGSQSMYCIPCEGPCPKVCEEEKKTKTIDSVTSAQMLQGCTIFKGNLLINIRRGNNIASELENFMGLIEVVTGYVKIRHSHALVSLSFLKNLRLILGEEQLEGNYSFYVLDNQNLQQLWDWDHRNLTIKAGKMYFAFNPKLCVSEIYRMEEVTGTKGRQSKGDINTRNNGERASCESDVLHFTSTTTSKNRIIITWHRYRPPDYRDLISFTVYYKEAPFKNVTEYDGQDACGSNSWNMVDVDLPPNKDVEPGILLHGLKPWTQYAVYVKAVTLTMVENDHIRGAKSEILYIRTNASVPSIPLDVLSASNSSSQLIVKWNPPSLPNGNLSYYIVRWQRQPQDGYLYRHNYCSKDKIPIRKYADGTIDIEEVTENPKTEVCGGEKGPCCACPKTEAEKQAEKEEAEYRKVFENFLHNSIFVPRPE
Sequence of Insulin-like growth factor 1 receptor (Homo sapiens) (P08069 741-1367 limits assumed): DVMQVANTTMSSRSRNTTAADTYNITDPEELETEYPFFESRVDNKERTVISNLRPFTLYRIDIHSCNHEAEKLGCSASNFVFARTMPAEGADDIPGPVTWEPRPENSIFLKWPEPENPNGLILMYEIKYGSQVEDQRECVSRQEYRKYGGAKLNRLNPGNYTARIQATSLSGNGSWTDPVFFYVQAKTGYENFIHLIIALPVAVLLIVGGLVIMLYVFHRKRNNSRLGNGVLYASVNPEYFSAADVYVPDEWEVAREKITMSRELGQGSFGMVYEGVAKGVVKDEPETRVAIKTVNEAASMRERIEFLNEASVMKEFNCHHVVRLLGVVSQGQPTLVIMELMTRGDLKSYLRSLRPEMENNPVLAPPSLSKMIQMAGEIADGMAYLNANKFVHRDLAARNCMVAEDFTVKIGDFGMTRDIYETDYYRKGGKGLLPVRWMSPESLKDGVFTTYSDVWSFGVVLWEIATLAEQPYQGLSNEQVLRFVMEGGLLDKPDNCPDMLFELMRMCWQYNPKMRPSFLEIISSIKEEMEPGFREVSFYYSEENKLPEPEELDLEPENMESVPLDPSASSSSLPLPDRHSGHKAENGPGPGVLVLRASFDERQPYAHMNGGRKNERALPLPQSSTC
Sequence of Platelet-derived growth factor receptor alpha (Homo sapiens) (P16234 whole entry): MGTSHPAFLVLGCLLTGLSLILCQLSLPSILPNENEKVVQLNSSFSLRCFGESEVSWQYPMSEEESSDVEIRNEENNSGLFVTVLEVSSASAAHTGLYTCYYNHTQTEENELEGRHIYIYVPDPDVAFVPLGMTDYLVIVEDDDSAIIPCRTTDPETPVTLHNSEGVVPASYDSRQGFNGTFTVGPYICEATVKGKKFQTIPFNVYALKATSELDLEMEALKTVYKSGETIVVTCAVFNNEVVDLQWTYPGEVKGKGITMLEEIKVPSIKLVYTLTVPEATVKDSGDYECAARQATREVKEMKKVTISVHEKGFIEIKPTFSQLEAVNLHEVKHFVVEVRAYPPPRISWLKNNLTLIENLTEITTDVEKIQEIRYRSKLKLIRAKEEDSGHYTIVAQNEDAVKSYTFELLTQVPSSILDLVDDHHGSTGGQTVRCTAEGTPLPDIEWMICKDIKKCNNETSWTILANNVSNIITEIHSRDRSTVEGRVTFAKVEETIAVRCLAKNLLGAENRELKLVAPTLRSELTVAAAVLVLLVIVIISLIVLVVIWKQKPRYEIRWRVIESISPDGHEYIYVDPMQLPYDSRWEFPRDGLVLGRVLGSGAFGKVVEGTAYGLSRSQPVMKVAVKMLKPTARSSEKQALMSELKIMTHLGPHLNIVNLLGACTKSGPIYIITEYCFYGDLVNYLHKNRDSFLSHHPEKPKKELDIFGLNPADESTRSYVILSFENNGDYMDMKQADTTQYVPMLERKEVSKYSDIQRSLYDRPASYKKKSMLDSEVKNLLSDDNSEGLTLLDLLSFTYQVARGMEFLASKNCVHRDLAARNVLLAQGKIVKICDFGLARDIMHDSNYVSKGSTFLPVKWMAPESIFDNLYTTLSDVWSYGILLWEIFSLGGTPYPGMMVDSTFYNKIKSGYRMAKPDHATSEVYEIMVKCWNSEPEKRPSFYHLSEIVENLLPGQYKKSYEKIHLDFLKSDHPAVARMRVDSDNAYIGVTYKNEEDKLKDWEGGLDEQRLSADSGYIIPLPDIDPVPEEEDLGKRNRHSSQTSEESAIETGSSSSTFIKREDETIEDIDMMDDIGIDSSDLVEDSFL
Sequence of Mitogen-activated protein kinase 9 (Homo sapiens) (P45984 whole entry, looked up): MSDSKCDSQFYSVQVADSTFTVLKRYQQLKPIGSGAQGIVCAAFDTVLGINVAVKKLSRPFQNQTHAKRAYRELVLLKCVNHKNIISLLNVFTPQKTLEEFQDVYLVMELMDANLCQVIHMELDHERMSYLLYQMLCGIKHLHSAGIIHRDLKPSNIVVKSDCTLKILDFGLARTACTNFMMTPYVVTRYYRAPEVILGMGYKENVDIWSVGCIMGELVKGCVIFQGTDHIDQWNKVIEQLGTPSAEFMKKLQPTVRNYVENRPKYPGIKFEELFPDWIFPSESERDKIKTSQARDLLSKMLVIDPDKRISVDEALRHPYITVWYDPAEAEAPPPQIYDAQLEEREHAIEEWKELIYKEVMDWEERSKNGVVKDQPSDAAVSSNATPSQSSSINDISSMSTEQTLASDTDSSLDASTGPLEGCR
Sequence of Cyclin-dependent kinase 9 (Homo sapiens) (P50750 whole entry): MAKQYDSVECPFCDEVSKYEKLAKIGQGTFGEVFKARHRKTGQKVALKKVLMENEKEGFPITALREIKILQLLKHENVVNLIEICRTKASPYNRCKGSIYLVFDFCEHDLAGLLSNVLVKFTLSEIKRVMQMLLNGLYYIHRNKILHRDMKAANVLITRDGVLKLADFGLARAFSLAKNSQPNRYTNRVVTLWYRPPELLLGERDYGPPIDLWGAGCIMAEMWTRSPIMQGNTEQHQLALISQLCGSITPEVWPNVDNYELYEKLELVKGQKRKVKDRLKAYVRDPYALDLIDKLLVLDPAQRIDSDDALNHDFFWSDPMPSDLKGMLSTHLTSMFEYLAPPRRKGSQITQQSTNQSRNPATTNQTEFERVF

With Cc1cnc(N)nc1OCC(C)(C)CO the inhibition [1] was “inactive”, the inhibition [2] was “inactive” and the Activity [3] was “Non-toxic”. The inhibition [4] was “inactive”, the inhibition [5] was “inactive” and the inhibition [6] was “inactive”. For the same compound, the Activity (NCI-H358) was “inactive”, the inhibition [7] was “inactive” and the Activity (BJ) was “Non-toxic”. The inhibition (Homo sapiens) was “inactive”, the Activity (HMEC) was “Non-toxic” and the CLH (Liver microsome) was 7.5 µL/min/mg. For the same compound, the Activity [8] was “Non-toxic”, the inhibition [9] was “inactive” and the inhibition [10] was “inactive”. For the same compound, the inhibition [11] was “inactive”, the inhibition [12] was “inactive” and the efflux ratio [13] was 0.8. The inhibition [14] was “inactive”, the inhibition [15] was “inactive” and the inhibition [16] was “inactive”. The inhibition [17] was “inactive”, the inhibition [18] was “inactive” and the inhibition [19] was “inactive”. The inhibition [20] was “inactive”, the CLH [21] was 60 µL/min/mg and the fraction unbound [22] was 0.46. The inhibition [23] was “inactive”, the inhibition [24] was “inactive” and the Activity (SAOS-2) was “inactive”. The Activity [25] was “Non-toxic”, the inhibition [26] was “inactive” and the Activity (NCI-H460) was “inactive”. For the same compound, the inhibition [27] was “inactive”, the inhibition [28] was “inactive” and the inhibition [29] was “inactive”. For the same compound, the inhibition [30] was “inactive”, the inhibition [31] was “inactive” and the inhibition [32] was “inactive”. For the same compound, the inhibition [33] was “inactive” and the inhibition [34] was “inactive”.
